Results published in ChEMBL document CHEMBL5058577, “EUbOPEN Chemogenomics Library 2 (Multiplex)” (2022).

System: U2OS
Assay: Multiplex assay against U2OS
Format: toxicity, cell-based
Details: human
Outline: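 Per cents of healthy-nucleus cells form the tubulin, mitochondrial-mass and membrane-permeability phenotype values. Live cells were stained at seeding with Hoechst33342, BioTracker Green Microtubule Cytoskeleton Dye, MitoTracker Red and Annexin V Alexa Fluor 680. After compound addition they were imaged on a CQ1 microscope at 37°C and 5% CO2, and CellPathfinder machine-learning gating split them into Hoechst high-intensity objects or normal cells, normal cells into healthy, pyknosed or fragmented nuclei, and pyknosed cells into mitotic or apoptotic.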

[1] = 12 h, 1 µM, compound concentration 1 uM, replicate 1
[2] = 12 h, 1 µM, compound concentration 1 uM, replicate 2
[3] = 12 h, 10 µM, compound concentration 10 uM, replicate 1
[4] = 12 h, 10 µM, compound concentration 10 uM, replicate 2
[5] = 24 h, 1 µM, compound concentration 1 uM, replicate 1
[6] = 24 h, 1 µM, compound concentration 1 uM, replicate 2
[7] = 24 h, 10 µM, compound concentration 10 uM, replicate 1
[8] = 24 h, 10 µM, compound concentration 10 uM, replicate 2
[9] = 48 h, 1 µM, compound concentration 1 uM, replicate 1
[10] = 48 h, 1 µM, compound concentration 1 uM, replicate 2
[11] = 48 h, 10 µM, compound concentration 10 uM, replicate 1
[12] = 48 h, 10 µM, compound concentration 10 uM, replicate 2

Compound: Oc1c(CN2CCN(c3ccccn3)CC2)cc(Cl)c2cccnc12
- Population Apoptotic (%) [1]: 95%
- Population Fragmented Nuclei (%) [1]: 24%
- Population Healthy Nuclei (%) [1]: 64%
- Population Hoechst High Intensity Objects (%) [1]: 1%
- Population Membrane Permeable-Phenotype (%) [1]: 3%
- Population Mitochondria Different-Phenotype (%) [1]: 1%
- Population Mitotic Cells (%) [1]: 4%
- Population Normal (%) [1]: 98%
- Population Pyknosed Nuclei (%) [1]: 10%
- Population Tubulin-Different-Phenotype (%) [1]: 2%
- Total Cell Count [1]: 237
- Population Apoptotic (%) [2]: 100%
- Population Fragmented Nuclei (%) [2]: 16%
- Population Healthy Nuclei (%) [2]: 78%
- Population Membrane Permeable-Phenotype (%) [2]: 13%
- Population Mitochondria Different-Phenotype (%) [2]: 4%
- Population Mitotic Cells (%) [2]: 0%
- Population Pyknosed Nuclei (%) [2]: 5%
- Population Tubulin-Different-Phenotype (%) [2]: 8%
- Total Cell Count [2]: 93
- Population Apoptotic (%) [3]: 84%
- Population Fragmented Nuclei (%) [3]: 31%
- Population Healthy Nuclei (%) [3]: 56%
- Population Hoechst High Intensity Objects (%) [3]: 2%
- Population Membrane Permeable-Phenotype (%) [3]: 12%
- Population Mitochondria Different-Phenotype (%) [3]: 28%
- Population Mitotic Cells (%) [3]: 15%
- Population Normal (%) [3]: 97%
- Population Pyknosed Nuclei (%) [3]: 11%
- Population Tubulin-Different-Phenotype (%) [3]: 8%
- Total Cell Count [3]: 229
- Population Apoptotic (%) [4]: 87%
- Population Fragmented Nuclei (%) [4]: 18%
- Population Healthy Nuclei (%) [4]: 68%
- Population Hoechst High Intensity Objects (%) [4]: 1%
- Population Membrane Permeable-Phenotype (%) [4]: 6%
- Population Mitochondria Different-Phenotype (%) [4]: 35%
- Population Mitotic Cells (%) [4]: 12%
- Population Normal (%) [4]: 98%
- Population Pyknosed Nuclei (%) [4]: 13%
- Population Tubulin-Different-Phenotype (%) [4]: 11%
- Total Cell Count [4]: 118
- Population Apoptotic (%) [5]: 88%
- Population Fragmented Nuclei (%) [5]: 29%
- Population Healthy Nuclei (%) [5]: 64%
- Population Hoechst High Intensity Objects (%) [5]: 1%
- Population Membrane Permeable-Phenotype (%) [5]: 3%
- Population Mitochondria Different-Phenotype (%) [5]: 2%
- Population Mitotic Cells (%) [5]: 11%
- Population Normal (%) [5]: 98%
- Population Pyknosed Nuclei (%) [5]: 6%
- Population Tubulin-Different-Phenotype (%) [5]: 2%
- Total Cell Count [5]: 270
- Population Apoptotic (%) [6]: 100%
- Population Fragmented Nuclei (%) [6]: 7%
- Population Healthy Nuclei (%) [6]: 87%
- Population Membrane Permeable-Phenotype (%) [6]: 9%
- Population Mitochondria Different-Phenotype (%) [6]: 3%
- Population Mitotic Cells (%) [6]: 0%
- Population Pyknosed Nuclei (%) [6]: 5%
- Population Tubulin-Different-Phenotype (%) [6]: 7%
- Total Cell Count [6]: 97
- Population Apoptotic (%) [7]: 90%
- Population Fragmented Nuclei (%) [7]: 27%
- Population Healthy Nuclei (%) [7]: 63%
- Population Hoechst High Intensity Objects (%) [7]: 4%
- Population Membrane Permeable-Phenotype (%) [7]: 10%
- Population Mitochondria Different-Phenotype (%) [7]: 14%
- Population Mitotic Cells (%) [7]: 9%
- Population Normal (%) [7]: 95%
- Population Pyknosed Nuclei (%) [7]: 9%
- Population Tubulin-Different-Phenotype (%) [7]: 7%
- Total Cell Count [7]: 238
- Population Apoptotic (%) [8]: 100%
- Population Fragmented Nuclei (%) [8]: 29%
- Population Healthy Nuclei (%) [8]: 58%
- Population Hoechst High Intensity Objects (%) [8]: 3%
- Population Membrane Permeable-Phenotype (%) [8]: 9%
- Population Mitochondria Different-Phenotype (%) [8]: 40%
- Population Mitotic Cells (%) [8]: 0%
- Population Normal (%) [8]: 96%
- Population Pyknosed Nuclei (%) [8]: 12%
- Population Tubulin-Different-Phenotype (%) [8]: 6%
- Total Cell Count [8]: 127
- Population Apoptotic (%) [9]: 94%
- Population Fragmented Nuclei (%) [9]: 25%
- Population Healthy Nuclei (%) [9]: 67%
- Population Hoechst High Intensity Objects (%) [9]: 3%
- Population Membrane Permeable-Phenotype (%) [9]: 6%
- Population Mitochondria Different-Phenotype (%) [9]: 3%
- Population Mitotic Cells (%) [9]: 5%
- Population Normal (%) [9]: 96%
- Population Pyknosed Nuclei (%) [9]: 7%
- Population Tubulin-Different-Phenotype (%) [9]: 3%
- Total Cell Count [9]: 276
- Population Apoptotic (%) [10]: 87%
- Population Fragmented Nuclei (%) [10]: 14%
- Population Healthy Nuclei (%) [10]: 77%
- Population Hoechst High Intensity Objects (%) [10]: 1%
- Population Membrane Permeable-Phenotype (%) [10]: 7%
- Population Mitochondria Different-Phenotype (%) [10]: 1%
- Population Mitotic Cells (%) [10]: 12%
- Population Normal (%) [10]: 98%
- Population Tubulin-Different-Phenotype (%) [10]: 5%
- Total Cell Count [10]: 111
- Population Apoptotic (%) [11]: 96%
- Population Fragmented Nuclei (%) [11]: 32%
- Population Healthy Nuclei (%) [11]: 57%
- Population Hoechst High Intensity Objects (%) [11]: 2%
- Population Membrane Permeable-Phenotype (%) [11]: 11%
- Population Mitochondria Different-Phenotype (%) [11]: 19%
- Population Mitotic Cells (%) [11]: 3%
- Population Normal (%) [11]: 97%
- Population Pyknosed Nuclei (%) [11]: 10%
- Population Tubulin-Different-Phenotype (%) [11]: 7%
- Total Cell Count [11]: 275
- Population Apoptotic (%) [12]: 100%
- Population Fragmented Nuclei (%) [12]: 38%
- Population Healthy Nuclei (%) [12]: 42%
- Population Hoechst High Intensity Objects (%) [12]: 4%
- Population Membrane Permeable-Phenotype (%) [12]: 12%
- Population Mitochondria Different-Phenotype (%) [12]: 41%
- Population Mitotic Cells (%) [12]: 0%
- Population Normal (%) [12]: 95%
- Population Pyknosed Nuclei (%) [12]: 19%
- Population Tubulin-Different-Phenotype (%) [12]: 8%
- Total Cell Count [12]: 144

Compound: CCOc1c2c(c(OCC)c3ncccc13)CN(c1ccc(CS(=O)(=O)NC(=O)Cc3ccccc3OC)cc1C)C2=O
- Population Apoptotic (%) [1]: 64%
- Population Fragmented Nuclei (%) [1]: 22%
- Population Healthy Nuclei (%) [1]: 70%
- Population Hoechst High Intensity Objects (%) [1]: 2%
- Population Membrane Permeable-Phenotype (%) [1]: 7%
- Population Mitochondria Different-Phenotype (%) [1]: 3%
- Population Mitotic Cells (%) [1]: 35%
- Population Normal (%) [1]: 97%
- Population Pyknosed Nuclei (%) [1]: 7%
- Population Tubulin-Different-Phenotype (%) [1]: 2%
- Total Cell Count [1]: 189
- Population Apoptotic (%) [2]: 100%
- Population Fragmented Nuclei (%) [2]: 13%
- Population Healthy Nuclei (%) [2]: 82%
- Population Hoechst High Intensity Objects (%) [2]: 1%
- Population Membrane Permeable-Phenotype (%) [2]: 9%
- Population Mitotic Cells (%) [2]: 0%
- Population Normal (%) [2]: 98%
- Population Pyknosed Nuclei (%) [2]: 4%
- Population Tubulin-Different-Phenotype (%) [2]: 6%
- Total Cell Count [2]: 93
- Population Apoptotic (%) [3]: 81%
- Population Fragmented Nuclei (%) [3]: 30%
- Population Healthy Nuclei (%) [3]: 63%
- Population Hoechst High Intensity Objects (%) [3]: 2%
- Population Membrane Permeable-Phenotype (%) [3]: 5%
- Population Mitochondria Different-Phenotype (%) [3]: 3%
- Population Mitotic Cells (%) [3]: 18%
- Population Normal (%) [3]: 97%
- Population Pyknosed Nuclei (%) [3]: 6%
- Population Tubulin-Different-Phenotype (%) [3]: 2%
- Total Cell Count [3]: 248
- Population Apoptotic (%) [4]: 80%
- Population Fragmented Nuclei (%) [4]: 21%
- Population Healthy Nuclei (%) [4]: 75%
- Population Membrane Permeable-Phenotype (%) [4]: 8%
- Population Mitochondria Different-Phenotype (%) [4]: 6%
- Population Mitotic Cells (%) [4]: 20%
- Population Pyknosed Nuclei (%) [4]: 3%
- Population Tubulin-Different-Phenotype (%) [4]: 3%
- Total Cell Count [4]: 136
- Population Apoptotic (%) [5]: 80%
- Population Fragmented Nuclei (%) [5]: 21%
- Population Healthy Nuclei (%) [5]: 71%
- Population Hoechst High Intensity Objects (%) [5]: 3%
- Population Membrane Permeable-Phenotype (%) [5]: 4%
- Population Mitochondria Different-Phenotype (%) [5]: 0%
- Population Mitotic Cells (%) [5]: 20%
- Population Normal (%) [5]: 96%
- Population Pyknosed Nuclei (%) [5]: 6%
- Population Tubulin-Different-Phenotype (%) [5]: 1%
- Total Cell Count [5]: 235
- Population Apoptotic (%) [6]: 100%
- Population Fragmented Nuclei (%) [6]: 19%
- Population Healthy Nuclei (%) [6]: 76%
- Population Hoechst High Intensity Objects (%) [6]: 1%
- Population Membrane Permeable-Phenotype (%) [6]: 7%
- Population Mitochondria Different-Phenotype (%) [6]: 4%
- Population Mitotic Cells (%) [6]: 0%
- Population Normal (%) [6]: 98%
- Population Pyknosed Nuclei (%) [6]: 4%
- Population Tubulin-Different-Phenotype (%) [6]: 4%
- Total Cell Count [6]: 125
- Population Apoptotic (%) [7]: 76%
- Population Fragmented Nuclei (%) [7]: 27%
- Population Healthy Nuclei (%) [7]: 61%
- Population Hoechst High Intensity Objects (%) [7]: 3%
- Population Membrane Permeable-Phenotype (%) [7]: 6%
- Population Mitochondria Different-Phenotype (%) [7]: 2%
- Population Mitotic Cells (%) [7]: 23%
- Population Normal (%) [7]: 96%
- Population Pyknosed Nuclei (%) [7]: 10%
- Population Tubulin-Different-Phenotype (%) [7]: 1%
- Total Cell Count [7]: 285
- Population Apoptotic (%) [8]: 100%
- Population Fragmented Nuclei (%) [8]: 17%
- Population Healthy Nuclei (%) [8]: 76%
- Population Hoechst High Intensity Objects (%) [8]: 0%
- Population Mitotic Cells (%) [8]: 0%
- Population Normal (%) [8]: 99%
- Population Pyknosed Nuclei (%) [8]: 5%
- Population Tubulin-Different-Phenotype (%) [8]: 5%
- Total Cell Count [8]: 152
- Population Apoptotic (%) [9]: 85%
- Population Fragmented Nuclei (%) [9]: 19%
- Population Healthy Nuclei (%) [9]: 74%
- Population Hoechst High Intensity Objects (%) [9]: 2%
- Population Membrane Permeable-Phenotype (%) [9]: 3%
- Population Mitochondria Different-Phenotype (%) [9]: 1%
- Population Mitotic Cells (%) [9]: 15%
- Population Normal (%) [9]: 97%
- Population Pyknosed Nuclei (%) [9]: 5%
- Population Tubulin-Different-Phenotype (%) [9]: 2%
- Total Cell Count [9]: 344
- Population Apoptotic (%) [10]: 100%
- Population Fragmented Nuclei (%) [10]: 17%
- Population Healthy Nuclei (%) [10]: 79%
- Population Hoechst High Intensity Objects (%) [10]: 4%
- Population Membrane Permeable-Phenotype (%) [10]: 7%
- Population Mitochondria Different-Phenotype (%) [10]: 3%
- Population Mitotic Cells (%) [10]: 0%
- Population Normal (%) [10]: 95%
- Population Pyknosed Nuclei (%) [10]: 2%
- Population Tubulin-Different-Phenotype (%) [10]: 5%
- Total Cell Count [10]: 167
- Population Apoptotic (%) [11]: 91%
- Population Fragmented Nuclei (%) [11]: 19%
- Population Healthy Nuclei (%) [11]: 71%
- Population Hoechst High Intensity Objects (%) [11]: 2%
- Population Membrane Permeable-Phenotype (%) [11]: 5%
- Population Mitochondria Different-Phenotype (%) [11]: 1%
- Population Mitotic Cells (%) [11]: 8%
- Population Normal (%) [11]: 97%
- Population Pyknosed Nuclei (%) [11]: 9%
- Population Tubulin-Different-Phenotype (%) [11]: 2%
- Total Cell Count [11]: 385
- Population Apoptotic (%) [12]: 100%
- Population Fragmented Nuclei (%) [12]: 18%
- Population Healthy Nuclei (%) [12]: 74%
- Population Membrane Permeable-Phenotype (%) [12]: 8%
- Population Mitochondria Different-Phenotype (%) [12]: 4%
- Population Mitotic Cells (%) [12]: 0%
- Population Pyknosed Nuclei (%) [12]: 6%
- Population Tubulin-Different-Phenotype (%) [12]: 3%
- Total Cell Count [12]: 236
